Bioassay records as filed in PubChem.
Only some compounds are listed: those with a hit (about 4.2% of all), similar ones and a draw of the others.
Cl transport mod – modulates chloride dependent transport by human KCC2; Q9H2X9; KCC2 cells, thallium flux FluoZin-2 fluorescence; B-score of Tl+ flux slope (higher = more flux/activation; lower = inhibition) at 10 µM; 190,000 tested, 2.2% active; AID 1456;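 active = thallium flux slope and its plate-corrected score both differing from the plate sample mean at a set confidence after two filtering rounds, in either direction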;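 note: slope of fluorescence scaled to starting intensity during 10 to 20 s after thallium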
hERG rescue – hERG (human) protection from proarrhythmic block; CHO-hERG, FluxOR thallium flux, dofetilide IC70 present; activation (rescue from dofetilide block), less the hit threshold, % at 10 µM; 310,000 tested, 0.51% active; AID 1511;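 active = activation above the mean of controls blocked by dofetilide plus 5 SD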;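 note: thallium influx through hERG after potassium depolarization seen as dye fluorescence rise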
Target sequence (Q12809 whole entry, looked up): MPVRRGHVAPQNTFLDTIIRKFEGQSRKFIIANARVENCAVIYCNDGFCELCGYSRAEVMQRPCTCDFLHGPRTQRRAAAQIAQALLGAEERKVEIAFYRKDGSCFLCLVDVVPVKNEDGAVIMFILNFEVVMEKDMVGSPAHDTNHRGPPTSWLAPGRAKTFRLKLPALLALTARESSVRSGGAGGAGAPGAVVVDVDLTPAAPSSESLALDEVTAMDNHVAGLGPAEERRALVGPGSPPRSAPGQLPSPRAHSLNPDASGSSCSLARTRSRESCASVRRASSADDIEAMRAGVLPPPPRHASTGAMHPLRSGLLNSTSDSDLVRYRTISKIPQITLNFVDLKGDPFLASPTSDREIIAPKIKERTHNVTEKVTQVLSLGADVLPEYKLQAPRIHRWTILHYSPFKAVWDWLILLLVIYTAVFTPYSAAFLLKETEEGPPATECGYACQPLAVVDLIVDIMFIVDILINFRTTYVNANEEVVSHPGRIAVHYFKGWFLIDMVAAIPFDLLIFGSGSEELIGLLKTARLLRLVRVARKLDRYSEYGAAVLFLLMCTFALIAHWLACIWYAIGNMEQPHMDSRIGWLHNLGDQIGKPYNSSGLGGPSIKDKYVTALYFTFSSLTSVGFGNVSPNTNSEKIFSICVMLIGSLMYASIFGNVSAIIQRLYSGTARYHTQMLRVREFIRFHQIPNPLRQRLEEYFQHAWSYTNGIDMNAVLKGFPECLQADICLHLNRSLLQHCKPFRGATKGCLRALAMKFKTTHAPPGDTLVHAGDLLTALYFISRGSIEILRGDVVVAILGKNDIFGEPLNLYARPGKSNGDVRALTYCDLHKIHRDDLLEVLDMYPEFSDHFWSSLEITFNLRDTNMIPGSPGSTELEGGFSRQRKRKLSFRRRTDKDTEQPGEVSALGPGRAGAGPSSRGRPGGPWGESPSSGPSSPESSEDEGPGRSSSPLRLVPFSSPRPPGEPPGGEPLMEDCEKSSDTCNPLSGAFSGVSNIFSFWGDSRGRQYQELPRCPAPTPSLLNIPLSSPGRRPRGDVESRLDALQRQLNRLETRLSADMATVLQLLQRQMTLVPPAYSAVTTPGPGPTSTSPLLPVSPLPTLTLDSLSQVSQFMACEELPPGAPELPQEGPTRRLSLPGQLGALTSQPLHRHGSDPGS
KCNQ1 inh – human KCNQ1 channel inhibition; P51787; CHO-K1 KCNQ1, FluxOR thallium flux fluorescence; active compounds read high; B-score at 10 µM; 310,000 tested, 1.3% active;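 active = compounds whose thallium flux B-score, printed positive for inhibition, exceeds three library SD while starting fluorescence stays within three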;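 note: channel opened by potassium depolarization with thallium stimulus after 20 min compound exposure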
SUMO Mot1 rescue – SUMOylation pathway inhibition by Mot1-301 growth rescue; growth rescue, % at 18.8 µM; 320,000 tested, 1% active; S. cerevisiae Mot1-301 growth rescue, ATP luminescence, 38.5C; percent above DMSO median, 100 means doubled;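 active = every valid replicate shows activation above 250% relative to neutral control wells; inactive = the rest, any valid replicate at or below 250%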;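 note: OY570 slx delta 5 strain wells were the positive control but not used for scaling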
AI-2 QS mod – modulates the Vibrio harveyi AI-2 quorum sensing system; Vibrio harveyi JMH597 AI-2 luminescence/OD600 ratio, 9 h; active compounds read low; strain lacks LuxN and CqsS sensors; 0 = neutral-control median; 300,000 tested, 0.4% active; activity change, % at 7.5 µM; in the data active = activity change below about -75%, passing the limit was not always enough;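 note: luminescence divided by OD600 gain over 9 h not by final OD600 alone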
KCNQ1 pot – potentiates or activates the human KCNQ1 potassium channel. B-score at 10 µM. 310,000 tested, 0.35% active. P51787. CHO-K1 KCNQ1, thallium flux FluxOR fluorescence; active compounds read high;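 active = fluorescence ratio B-score, a plate-corrected score, at least three library SD, with initial intensity B-score within 5 SD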
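Medium – assay buffer, equal DMSO in all wells · Material – CHO-K1 cell line with stable KCNQ1 potassium channel expression · Signal – kinetic FluxOR thallium fluorescence, 10-s 1-Hz baseline, 110-s post-stimulus read · Compound – single concentration per compound, DMSO matched to controls · Schedule – 37 °C overnight plating, 90-min dark dye load, 20-min compound pretreatment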
Active calls of the source: *; i = inactive; . = not tested or not shown.

SMILES	Cl transport mod	hERG rescue	KCNQ1 inh	SUMO Mot1 rescue	AI-2 QS mod	KCNQ1 pot
C/C(=C\c1ccc(N(C)C)cc1)[N+](=O)[O-]	0.48	-12	i	74	-91*	i
CCOC(=O)C1(c2ccccc2)CCN(CCC(=O)Nc2ccc(C(=O)OC)cc2)CC1	.	.	.	72	.	.
Cc1nc2c(=O)n(C)c(=O)nc-2n(C)n1	-0.067	.	.	-19	-95*	.
CCCOC(=O)c1ccc(-[n+]2c(-c3ccccc3)cc(-c3ccccc3)cc2-c2ccccc2)cc1	.	-36	12*	1	44	i
NC(N)=N/N=C/c1ccc(N(c2ccccc2)c2ccccc2)cc1	.	-33	7*	-2	16	i
Cc1cccc(NP(C)(=O)c2nc3c(s2)CCCC3)c1 (centres undefined)	-0.11	-6	i	3	23	i
COC(=O)C1=C(c2cc3ccccc3s2)C[C@@H]2CC[C@H]1N2C(=O)NCc1ccc(F)cc1	.	-14	i	-10	-3	i
O=C(O)C(Cc1cnc[nH]1)NS(=O)(=O)c1ccc(Cl)cc1 (centres undefined)	0.79	-8	i	-8	18	i
O=C(O)C(Br)CBr (centres undefined)	.	.	.	263	.	.
CCOC(=O)C1(c2ccccc2)CCN(CCC(C#N)(c2ccccc2)c2ccccc2)CC1	.	-11	6*	10	16	i
COc1cc2c(cc1OC)C1[C@H]3C(=CC[C@H]1OC2O)CCN3C (some centres undefined)	.	.	.	7	.	.
[O-]c1ccccc1-[n+]1c(-c2ccccc2)cc(-c2ccccc2)cc1-c1ccccc1	.	-41	6*	-10	33	i
Clc1ccc(C(c2ccc(Cl)cc2)n2cc[n+](CC(OCc3ccc(Cl)cc3Cl)c3ccc(Cl)cc3Cl)c2)cc1 (centres undefined)	.	.	.	-45	.	.
O=C(c1cn(Cc2ccccc2F)c2ncccc12)C(F)(F)F	.	-3	i	-23	-3	i
C1CCC2S[C@H]3CCCCC3NC2C1 (some centres undefined)	0.13	5.3*	i	-2	8	i
COc1ccc(OC)c(N2C(=O)/C(=C/c3ccco3)C(=O)NC2=S)c1	.	8.4*	i	-13	35	i
CC(=O)OC(C)(C)/C=C/C(=O)[C@](C)(O)C1[C@H](O)C[C@@]2(C)C3CC=C4C(C[C@H](O)C(=O)C4(C)C)[C@]3(C)C(=O)C[C@]12C (some centres undefined)	.	.	.	5	.	.
C=CC[N+]1(C)C2CCC1CC(O)C2 (centres undefined)	-0.48	6.2*	i	.	17	i
CCCNC(=O)N1[C@H]2CC[C@@H]1C(C(=O)OC)=C(c1ccc(OC)c(OC)c1)C2	.	.	.	15	.	.
CC(C)(C)c1ccc(CSc2cnn(C(C)(C)C)c(=O)c2Cl)cc1	.	-15	11*	-6	11	i
C=C[C@@H]1C2=CCOC(=O)C2=CO[C@H]1O[C@@H]1O[C@H](CO)[C@@H](O)[C@H](O)[C@H]1O	.	.	.	6	.	.
Oc1ccccc1-[n+]1c(-c2ccccc2)cc(-c2ccccc2)cc1-c1ccccc1	.	-43	14*	-21	2	i
CN1CCN(c2ccc(S(C)(=O)=O)cc2[N+](=O)[O-])CC1	0.013	-3	i	9	17	i
COc1ccccc1OCC(=O)Nc1ccc(Cl)cc1C(=O)c1ccccc1	.	-4	i	2	6	i
CC(=O)OC1=CC[C@H]2[C@@H]3CC[C@H]4C[C@H](OC(C)=O)[C@@H](OC(C)=O)C[C@]4(C)[C@H]3CC[C@]12C	.	.	.	88	.	.
SMILES	Cl transport mod	hERG rescue	KCNQ1 inh	SUMO Mot1 rescue	AI-2 QS mod	KCNQ1 pot
Cc1ccc(S(=O)(=O)NC(Cc2cnc[nH]2)C(=O)O)cc1 (centres undefined)	-0.38	10*	i	-13	14	i
NC1=Nc2ccccc2Oc2ccccc21	.	-10	i	164	14	i
O=C1NC(=S)N(c2ccc(F)cc2)C(=O)/C1=C/c1ccco1	.	3	i	35	37	i
CN1CCN(c2ccc([N+](=O)[O-])c3no[n+]([O-])c23)CC1	-1.6	-36	10*	233	6	i
COc1ccc(C(=O)NC(=S)N2C[C@H]3C[C@H](C2)c2cccc(=O)n2C3)cc1	.	-4	i	5	-1	i
Cc1ncc(CN2CCCC(C(=O)c3cccc(OC(C)C)c3)C2)s1 (centres undefined)	0.039	-6	i	295*	17	i
CCOc1ccc(-n2c(O)c(/C=C3\C=Nc4ccccc43)c(=O)[nH]c2=O)cc1	.	-5	9*	297*	2	i
O=C(O)c1ccc(-[n+]2c(-c3ccccc3)cc(-c3ccccc3)cc2-c2ccccc2)cc1	.	-2	i	41	8	i
O=c1c2ccccc2nc(CNc2ccccc2)n1-c1ccccc1	-0.017	-9	i	9	6	i
Cc1ccccc1-[n+]1c(-c2ccccc2)cc(-c2ccccc2)cc1-c1ccccc1	.	-41	10*	-12	0	i
Brc1ccc(-[n+]2c(-c3ccccc3)cc(-c3ccccc3)cc2-c2ccccc2)cc1	.	-33	7*	1	3	i
CN1CSC(=S)N(C)C1	-0.28	-29	13*	10	10	i
CN(C)c1ccc(C(=O)c2ccc(N(C)C)cc2)cc1	0.014	-3	i	-15	13	i
Cc1ccc(-n2c(O)c(/C=N/Nc3ccccc3)c(=O)[nH]c2=O)cc1C	.	1	i	310*	1	i
N[C@@H]1CCCC[C@H]1N.O=C(O)C(=O)O.[Pt]	.	-2	i	7	2	i
O=Cc1c(C(=O)O)n(Cc2ccccc2F)c2ccccc12	.	-4	i	0	14	i
Nc1ccccc1-[n+]1c(-c2ccccc2)cc(-c2ccccc2)cc1-c1ccccc1	-0.61	-17	7*	-16	6	i
Oc1ccc(C(=C(Cl)Cl)c2ccc(O)cc2)cc1	.	-20	6*	131	-70	i
CN(C)c1ccc(/C=C/[N+](=O)[O-])cc1	-2.1	-17	12*	119	-9	i
CCOc1ccccc1OCC(=O)Nc1ccc(Cl)cc1C(=O)c1ccccc1	-1.5	-6	6*	3	18	i
O=c1[nH]c(=O)n(-c2ccc(Cl)cc2)c(O)c1C=Nc1ccc(S(=O)(=O)Nc2nccs2)cc1	0.56	-5	i	19	-78*	i
Clc1ccc2c(c1)C(c1ccccc1Cl)=NCc1nnc(Br)n1-2	-0.88	-8	i	527	29	i
Cc1ccccc1C1=NCC(=S)Nc2ccc(Cl)cc21	5.7*	-8	i	14	.	i
